Series [1] has as its system Rattus norvegicus. In words: Plasma clearance after intravenous administration at 5 mg/kg in rats. It is filed as functional. In a few lines:
(§1)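 Rats received an intravenous bolus of 5 mg/kg in PEG400/water (70:30). Half-life, Vss and plasma clearance were taken from plasma levels. Bioavailability was derived by comparison with oral gavage dosing at 20 mg/kg in the same vehicle.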

Series [2] deals with Rattus norvegicus. In words: Bioavailability in rat (dose 5 mg/kg i.v.). Format: functional, organism-based. Summed up:
as §1

Series [3] is described as follows: Inhibitory concentration against hepatitis C virus NS3 protease. Details: species or system Hepacivirus hominis.
Series [4] can be described thus: Maximum plasma concentration in rats after oral administration at 20 mg/kg. Format: ADME, organism-based. Details: dose 20 mg/kg, route oral. Conditions: rat. Summed up: (§2)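 Rats dosed by oral gavage at 20 mg/kg in PEG400/water (70:30). Cmax and AUC0-∞ were taken from the plasma concentration–time profile.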
Series [5] can be described thus: Half-life period in rats after intravenous administration at 5 mg/kg. Details: dose 5 mg/kg, route intravenous. As to conditions: rat, in vivo. It is filed as ADME, organism-based. Summed up:
as §1

Series [6] can be described thus: Area under the plasma concentration-time curve in rats after oral administration at 20 mg/kg. It is filed as ADME, organism-based. Details: dose 20 mg/kg, route oral. Conditions: rat. In a few lines:
as §2

A short description of series [7]: Vss was determined. Format: ADME, organism-based. Conditions: rat, in vivo; read-out: Vss. Summed up: as §1
In the next series the test system is Hepatitis C virus. Kind of series: Inhibition of hepatitis C virus in a cell based HCV replicon assay. It is filed as functional, organism-based, Hepacivirus hominis.
Series [8] can be described thus: Area under the plasma concentration-time curve in rats after oral administration at 25 mg/kg. Format: ADME, organism-based. Details: dose 25 mg/kg, route oral. Conditions: rat, read-out: AUC 0-infinity.
The test system of series [9] is Rattus norvegicus. Kind of series: Bioavailability from rat plasma at a single oral dose of 25 mg/kg. It is filed as ADME, organism-based. Conditions: in vivo.
The nature of series [10]: Half-life from rat plasma at a single oral dose of 25 mg/kg. It is filed as ADME, organism-based. Details: dose 25 mg/kg, route oral.
Series [11] is described as follows: Maximum plasma concentration in rats following oral administration at 20 mg/kg. It is filed as ADME, organism-based. Details: dose 20 mg/kg, route oral. As to conditions: rat. Summed up:
as §2

A short description of series [12]: Area under the plasma concentration-time curve in rats following oral administration at 20 mg/kg. Format: ADME, organism-based. Details: dose 20 mg/kg, route oral. As to conditions: rat. In a few lines: as §2

For `COc1ccc2c(O[C@@H]3C[C@H]4C(=O)N[C@]5(C(=O)O)C[C@H]5/C=C\CCCCC[C@H](NC(=O)OC5CCCC5)C(=O)N4C3)cc(-c3csc(NC(C)C)n3)nc2c1` [CILUPREVIR], the C1 with Rattus norvegicus [1] was 13 mL/min/kg. The same compound had a bioavailability with Rattus norvegicus [2] of 42%. Moreover, the IC50 (commonly the concentration needed to halve the response being measured) in series [3] was 3 nM. In series [4], the Cmax (in general, the maximum level reached in the sampled fluid or tissue) was 2500 nM. In series [5], the half-life (in general, the time in which the quantity being followed falls by half) was 78 min. The area under the curve (AUC) (as a rule, the area under the concentration-time curve, a measure of exposure) in series [6] worked out at 12.5 µM·h. The Vd in series [7] came out at 1 L/kg.

For the compound `COc1ccc2c(O[C@@H]3C[C@H]4C(=O)N[C@]5(C(=O)O)C[C@H]5/C=C\CCCCC[C@H](NC(=O)OC(C)(C)C)C(=O)N4C3)cc(-c3nnc(C)o3)nc2c1`, the IC50 in [3] worked out at 12 nM. The response with Hepatitis C virus was half-maximal at 200 nM (EC50).

On to `C=C[C@@H]1C[C@]1(NC(=O)[C@@H]1C[C@@H](Oc2cc(-c3ccccc3)nc3ccccc23)CN1C(=O)[C@@H](NC(=O)[C@@H](NC(=O)[C@@H](CCC(=O)O)NC(=O)[C@H](CC(=O)O)NC(C)=O)c1ccccc1)C(C)(C)C)C(=O)O`, for which half-maximal inhibition in [3] (IC50) required 0.5 nM. For the same compound, the EC50 (as a rule, the concentration at which the effect is half-maximal) with Hepatitis C virus was 1900 nM.

The compound `CNc1nc(-c2cc(O[C@@H]3C[C@H]4C(=O)N[C@]5(C(=O)O)C[C@H]5/C=C\CCCCC[C@H](NC(=O)OC5CCCC5)C(=O)N4C3)c3ccc(OC)cc3n2)cs1` registered an IC50 in series [3] of 2.5 nM. Also, in the series on Hepatitis C virus, the EC50 turned out to be 0.8 nM.

Turning to `COc1ccc2c(O[C@@H]3C[C@H]4C(=O)N[C@]5(C(=O)O)C[C@H]5/C=C\CCCCC[C@H](NC(=O)OC(C)(C)C)C(=O)N4C3)cc(-c3ccccc3)nc2c1`, in [3], the IC50 is 11 nM. Further, the EC50 with Hepatitis C virus is 77 nM. Moreover, the AUC in series [8] amounted to 0.2 µM·h. Besides, the F in the series on Rattus norvegicus [9] is 2%. The same compound gave a half-life in series [10] of 24 min.

In the case of `COc1ccc2c(O[C@@H]3C[C@H]4C(=O)N[C@]5(C(=O)O)C[C@H]5/C=C\CCCCC[C@H](NC(=O)OC(C)(C)C)C(=O)N4C3)cc(-n3cccc3)nc2c1`, inhibition in series [3] was half-maximal at 5.1 nM (IC50). The same compound yielded an EC50 with Hepatitis C virus of 9.5 nM.

In series [3], `C=C[C@@H]1C[C@]1(NC(=O)C1CC(Oc2ccnc3ccccc23)CN1C(=O)[C@@H](NC(=O)[C@@H](NC(C)=O)c1ccccc1)C(C)C)C(=O)O` (single isomer, unassigned) returned an IC50 of 170 nM. That is a sub-micromolar value.

As to `COc1ccc2c(O[C@@H]3C[C@H]4C(=O)N[C@]5(C(=O)O)C[C@H]5/C=C\CCCCC[C@H](NC(=O)OC5CCC5)C(=O)N4C3)cc(-c3csc(NC(C)=O)n3)nc2c1`, the IC50 in series [3] turned out to be 2.8 nM. Moreover, in the series on Hepatitis C virus, the EC50 was found to be 0.6 nM.

Regarding `COc1ccc2c(O[C@@H]3C[C@H]4C(=O)N[C@]5(C(=O)O)C[C@H]5/C=C\CCCCC[C@H](NC(=O)OC5CCCC5)C(=O)N4C3)cc(-c3csc(N)n3)nc2c1`, in series [3], the IC50 came to 3.5 nM. The same compound came in with an EC50 in the series on Hepatitis C virus of 1.6 nM.

The compound `COc1ccc2c(O[C@@H]3C[C@H]4C(=O)N[C@]5(C(=O)O)C[C@H]5/C=C\CCCCC[C@H](NC(=O)N[C@H](C)C(C)(C)C)C(=O)N4C3)cc(-c3csc(NC(C)=O)n3)nc2c1` gave an IC50 in series [3] of 1.4 nM. The midpoint of the response in the series on Hepatitis C virus, the EC50, lay at 20 nM.

Consider `COc1ccc2c(O[C@@H]3C[C@H]4C(=O)N[C@]5(C(=O)O)C[C@H]5/C=C\CCCCC[C@H](NC(=O)OC5CCCC5)C(=O)N4C3)cc(-n3ccc(C)n3)nc2c1`, for which inhibition in series [3] was half-maximal at 2.2 nM (IC50). In the series with Hepatitis C virus, the concentration giving a half-maximal response (EC50) was determined as 1.2 nM.

`CNc1nc(-c2cc(O[C@@H]3C[C@H]4C(=O)N[C@]5(C(=O)O)C[C@H]5/C=C\CCCCC[C@H](NC(=O)OC(C)(C)C)C(=O)N4C3)c3ccc(OC)cc3n2)cs1`: inhibition in [3] was half-maximal at 6.4 nM (IC50). In the series with Hepatitis C virus, this compound returned an EC50 of 6 nM.

For `COc1ccc2c(O[C@@H]3C[C@H]4C(=O)N[C@]5(C(=O)O)C[C@H]5/C=C\CCCCC[C@H](NC(=O)OC(C)(C)C)C(=O)N4C3)cc(-c3csc(NC(C)=O)n3)nc2c1`, the peak level in [11] (Cmax) was 300 nM. The compound further returned a bioavailability in the series with Rattus norvegicus [2] of 8%. The same compound gave an IC50 in [3] of 4.8 nM. The EC50 in the series with Hepatitis C virus came out at 4.5 nM. The half-life in series [5] is 48 min. Also, the exposure (AUC) in series [6] was determined as 0.3 µM·h.

`COc1ccc2c(O[C@@H]3C[C@H]4C(=O)N[C@]5(C(=O)O)C[C@H]5/C=C\CCCCC[C@H](NC(=O)OC5CCCC5)C(=O)N4C3)cc(-n3cccc3)nc2c1` returned an IC50 in series [3] of 3.6 nM. In the series on Hepatitis C virus, this compound registered an EC50 of 3.4 nM.

In [3], `COc1ccc2c(O[C@@H]3C[C@H]4C(=O)N[C@]5(C(=O)O)C[C@H]5/C=C\CCCCC[C@H](NC(=O)OC(C)(C)C)C(=O)N4C3)ccnc2c1` came in with an IC50 of 24 nM. In the series on Hepatitis C virus, the midpoint of the response, the EC50, lay at 1200 nM.

Take `COc1ccc2c(O[C@@H]3C[C@H]4C(=O)N[C@]5(C(=O)O)C[C@H]5/C=C\CCCCC[C@H](NC(=O)OC(C)(C)C)C(=O)N4C3)cc(-n3ccnc3)nc2c1`: the IC50 in series [3] amounted to 4.7 nM. This compound registered an EC50 in the series on Hepatitis C virus of 13 nM.

`C=C[C@@H]1C[C@]1(NC(=O)C1CC(Oc2cc(-c3ccccc3)nc3ccccc23)CN1C(=O)[C@@H](NC(=O)[C@@H](NC(C)=O)c1ccccc1)C(C)C)C(=O)O` (single isomer, unassigned) returned an IC50 in [3] of 13 nM.

Compound `COc1ccc2c(O[C@@H]3C[C@H]4C(=O)N[C@]5(C(=O)O)C[C@H]5/C=C\CCCCC[C@H](NC(=O)OC(C)(C)C)C(=O)N4C3)cc(-n3cccn3)nc2c1` came in with an IC50 in [3] of 5.5 nM. This compound also came in with an EC50 in the series with Hepatitis C virus of 3.9 nM.

Turning to `COc1ccc2c(O[C@@H]3C[C@H]4C(=O)N[C@]5(C(=O)O)C[C@H]5/C=C\CCCCC[C@H](NC(=O)OC5CCCC5)C(=O)N4C3)cc(-c3csc(NC(C)=O)n3)nc2c1`, 2.5 nM corresponded to half-maximal inhibition in series [3] (IC50). This compound came in with an EC50 in the series on Hepatitis C virus of 0.4 nM.

As to `COc1ccc2c(O[C@@H]3C[C@H]4C(=O)N[C@]5(C(=O)O)C[C@H]5/C=C\CCCCC[C@H](NC(=O)OC(C)(C)C)C(=O)N4C3)cc(-n3cnc(C)c3)nc2c1`, in [3], the IC50 came to 14 nM. The same compound had an EC50 in the series with Hepatitis C virus of 39 nM.

On to `COc1ccc2c(O[C@@H]3C[C@H]4C(=O)N[C@]5(C(=O)O)C[C@H]5/C=C\CCCCC[C@H](NC(=O)OC5CCCC5)C(=O)N4C3)cc(-n3cccn3)nc2c1`, for which the half-inhibitory concentration (IC50) in [3] turned out to be 2.2 nM. Besides, it took 1.1 nM to reach a half-maximal effect with Hepatitis C virus (EC50).

On to `COc1ccc2c(O[C@@H]3C[C@H]4C(=O)N[C@]5(C(=O)O)C[C@H]5/C=C\CCCCC[C@H](NC(=O)OC(C)(C)C)C(=O)N4C3)cc(-n3ccc(C)n3)nc2c1`, for which, in series [3], the IC50 worked out at 3 nM. The same compound returned an EC50 in the series with Hepatitis C virus of 4 nM.

On to `COc1ccc2c(O[C@@H]3C[C@H]4C(=O)N[C@]5(C(=O)O)C[C@H]5/C=C\CCCCC[C@H](NC(=O)OC(C)(C)C)C(=O)N4C3)cc(-c3csc(N)n3)nc2c1`, for which, in series [3], the IC50 was found to be 5.5 nM. The compound also had an EC50 in the series on Hepatitis C virus of 3.2 nM.

For `COc1ccc2c(O[C@@H]3C[C@H]4C(=O)N[C@]5(C(=O)O)C[C@H]5/C=C\CCCCC[C@H](NC(=O)OC(C)(C)C)C(=O)N4C3)cc(-n3cc(C)cn3)nc2c1`, inhibition in [3] was half-maximal at 22 nM (IC50). The response in the series with Hepatitis C virus was half-maximal at 20 nM (EC50).

In [11], `CCNc1nc(-c2cc(O[C@@H]3C[C@H]4C(=O)N[C@]5(C(=O)O)C[C@H]5/C=C\CCCCC[C@H](NC(=O)OC5CCCC5)C(=O)N4C3)c3ccc(OC)cc3n2)cs1` yielded a Cmax of 1000 nM. Moreover, in series [3], the half-inhibitory concentration (IC50) was found to be 2.9 nM. Further, the EC50 in the series on Hepatitis C virus was found to be 1 nM. The compound further showed an area under the curve (AUC) in series [12] of 7.2 µM·h.

The values are drawn from ChEMBL document CHEMBL1148447, “Structure-activity study on a novel series of macrocyclic inhibitors of the hepatitis C virus NS3 protease leading to the discovery of BILN 2061” (J Med Chem, 2004).
